Assay [1] concerns the target Delta-aminolevulinic acid dehydratase (Yersinia enterocolitica W22703) (UniProt F4MUJ9). In words: Inhibition of Yersinia enterocolitica recombinant PBGS expressed in Escherichia coli using 5-ALA as substrate at 50 to 200 uM at pH 7 to 8.5 by buffer scan assay in presence of KCl.
Assay [2] deals with T1, Delta-aminolevulinic acid dehydratase (Pseudomonas aeruginosa (strain ATCC 15692 / PAO1 / 1C / PRS 101 / LMG12228), UniProt Q59643). As to the kind of experiment: Inhibition of Pseudomonas aeruginosa PAO1 recombinant PBGS using 5-ALA as substrate. Put shortly: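 Turnover kept at or below 30%. Porphobilinogen measured with Ehrlich's reagent. IC50 by variable-slope fit of activity normalized to DMSO control.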
T1 sequence (Q59643 whole entry): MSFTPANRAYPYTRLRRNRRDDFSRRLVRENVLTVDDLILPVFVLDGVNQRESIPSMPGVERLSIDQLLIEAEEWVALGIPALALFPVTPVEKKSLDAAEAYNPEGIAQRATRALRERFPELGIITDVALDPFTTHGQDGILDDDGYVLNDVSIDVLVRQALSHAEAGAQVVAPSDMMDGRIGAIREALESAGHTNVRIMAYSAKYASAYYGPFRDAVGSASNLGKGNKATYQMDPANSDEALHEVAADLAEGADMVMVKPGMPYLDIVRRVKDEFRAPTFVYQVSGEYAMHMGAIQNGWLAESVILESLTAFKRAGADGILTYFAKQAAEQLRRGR

In assay [3] the target is Delta-aminolevulinic acid dehydratase (Pseudomonas aeruginosa (strain ATCC 15692 / PAO1 / 1C / PRS 101 / LMG12228)) (UniProt Q59643). As to the kind of experiment: Stimulation of Pseudomonas aeruginosa PAO1 recombinant PBGS using 5 mM 5-ALA as substrate assessed as increase in Vmax at 10 to 10000 uM at pH 8 by buffer scan assay in presence of MgCl2. Put shortly: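 Mg2+ or substrate response curves recorded with and without wALADin1; VMAX, KM and Mg2+ affinity derived from the fits.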
Chain of Delta-aminolevulinic acid dehydratase (Pseudomonas aeruginosa (strain ATCC 15692 / PAO1 / 1C / PRS 101 / LMG12228)) (Q59643 whole entry): as above

The target is the same in assay [4]. As to the kind of experiment: Binding affinity to Pseudomonas aeruginosa PAO1 recombinant PBGS at 100 to 500 uM by thermal shift assay in presence of KCl.
Assay [5] addresses Delta-aminolevulinic acid dehydratase (Yersinia enterocolitica W22703) (UniProt F4MUJ9). As to the kind of experiment: Stimulation of Yersinia enterocolitica recombinant PBGS expressed in Escherichia coli at 125 to 2000 uM by nondenaturing PAGE analysis in presence of Mg2+ and K+. Put shortly:
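YePBGS (2 μg) preincubated 20 min at 37 °C in BTP pH 8.0 buffer with K+, Mg2+ and wALADin1. Run on 7.5% nondenaturing PAGE; Coomassie stain and in-gel activity (100 mM KCl, 10 mM MgCl2, 500 μM 5-ALA) read with Ehrlich's reagent.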

Assay [6] deals with Delta-aminolevulinic acid dehydratase (Pseudomonas aeruginosa (strain ATCC 15692 / PAO1 / 1C / PRS 101 / LMG12228)) (UniProt Q59643). In words: Stimulation of Pseudomonas aeruginosa PAO1 recombinant PBGS assessed as stabilization of octameric form at 250 uM at pH 7 to 8.5 by nondenaturing PAGE analysis in presence of Mg2+ and K+.
The target is the same in assay [7]. In words: Stimulation of Pseudomonas aeruginosa PAO1 recombinant PBGS assessed as stabilization of dimeric form at 8 to 2000 uM by nondenaturing PAGE analysis in presence of Mg2+ and K+ and 5-ALA.
Assay [8] shares this target. In words: Stimulation of Pseudomonas aeruginosa PAO1 recombinant PBGS.
For assay [9] the target is unchanged. In words: Inhibition of Pseudomonas aeruginosa PAO1 recombinant PBGS using 0.2 mM 5-ALA as substrate at 50 to 200 uM at low pH by buffer scan assay.
Assay [10] has the same target. As to the kind of experiment: Inhibition of Pseudomonas aeruginosa PAO1 recombinant PBGS using low 5-ALA level as substrate at 50 to 200 uM by buffer scan assay.
Assay [11] concerns the target T2, Delta-aminolevulinic acid dehydratase, chloroplastic (Pisum sativum) (UniProt P30124).
T2 sequence (whole entry): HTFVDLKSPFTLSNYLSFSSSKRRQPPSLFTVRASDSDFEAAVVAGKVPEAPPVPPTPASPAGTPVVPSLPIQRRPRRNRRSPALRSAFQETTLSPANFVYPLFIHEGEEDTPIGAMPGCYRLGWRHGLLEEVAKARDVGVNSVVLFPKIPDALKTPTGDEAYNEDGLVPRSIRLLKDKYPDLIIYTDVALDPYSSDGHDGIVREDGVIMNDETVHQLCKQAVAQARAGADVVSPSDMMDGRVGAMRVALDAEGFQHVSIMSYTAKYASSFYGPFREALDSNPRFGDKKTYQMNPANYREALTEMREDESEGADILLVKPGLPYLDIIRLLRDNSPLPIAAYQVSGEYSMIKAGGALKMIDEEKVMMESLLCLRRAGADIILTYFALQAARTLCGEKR
As to the kind of experiment: Inhibition of Pisum sativum PBGS using 10 mM 5-ALA as substrate assessed as decrease in enzyme activity at 6.25 to 100 uM in presence of MgCl2. To be noted: Lathyrus oleraceus.

The target in assay [12] is T3, Delta-aminolevulinic acid dehydratase (Escherichia coli (strain K12)) (UniProt P0ACB2).
T3 sequence (whole entry): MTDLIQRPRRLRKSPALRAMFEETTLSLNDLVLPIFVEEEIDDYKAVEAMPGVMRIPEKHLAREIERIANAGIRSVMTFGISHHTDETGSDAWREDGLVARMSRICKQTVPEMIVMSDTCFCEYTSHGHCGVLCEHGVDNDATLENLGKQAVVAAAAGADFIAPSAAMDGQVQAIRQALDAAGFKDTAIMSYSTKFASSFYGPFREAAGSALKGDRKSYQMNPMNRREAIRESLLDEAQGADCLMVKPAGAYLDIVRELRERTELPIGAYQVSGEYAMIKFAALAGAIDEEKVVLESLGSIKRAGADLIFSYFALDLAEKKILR
In words: Stimulation of Escherichia coli recombinant PBGS using 5-ALA as substrate relative to control. The procedure, abridged: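 E. coli PBGS at 200 nM subunit in 100 mM BTP-HCl pH 8.1 with 1 mM MgCl2, 10 μM ZnCl2, 5 mM DTT and 0.2 mM 5-ALA, 10 min at 36 °C. Porphobilinogen detected with Ehrlich's reagent. EC50 by log(agonist) vs response variable-slope fit.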

Assay [13] deals with Delta-aminolevulinic acid dehydratase (Yersinia enterocolitica W22703, UniProt F4MUJ9). As to the kind of experiment: Stimulation of Yersinia enterocolitica recombinant PBGS expressed in Escherichia coli using 5-ALA as substrate.
Chain of Delta-aminolevulinic acid dehydratase (Yersinia enterocolitica W22703, UniProt F4MUJ9) (F4MUJ9 whole entry): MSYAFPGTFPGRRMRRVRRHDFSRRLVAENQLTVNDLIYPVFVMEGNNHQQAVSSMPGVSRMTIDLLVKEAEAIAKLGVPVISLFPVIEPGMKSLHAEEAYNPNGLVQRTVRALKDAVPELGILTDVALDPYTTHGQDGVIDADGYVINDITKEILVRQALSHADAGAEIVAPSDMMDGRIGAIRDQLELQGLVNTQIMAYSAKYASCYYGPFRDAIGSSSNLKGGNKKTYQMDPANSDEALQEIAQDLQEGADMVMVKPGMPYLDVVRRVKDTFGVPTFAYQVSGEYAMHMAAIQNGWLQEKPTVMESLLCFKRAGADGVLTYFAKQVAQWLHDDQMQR
Assay [14] deals with Delta-aminolevulinic acid dehydratase (Yersinia enterocolitica W22703) (UniProt F4MUJ9). In words: Stimulation of Yersinia enterocolitica recombinant PBGS expressed in Escherichia coli using 5-ALA as substrate relative to control. Put shortly: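 Y. enterocolitica PBGS, expressed in E. coli from pET3, at 150 nM subunit in 100 mM BTP-HCl pH 8.0 with 1 mM MgCl2, 5 mM DTT, 100 mM KCl and 0.2 mM 5-ALA, 10 min at 36 °C. Porphobilinogen read with Ehrlich's reagent. Activity normalized to 6.7% DMSO control as 100%. EC50 from variable-slope agonist fit.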
Chain of Delta-aminolevulinic acid dehydratase (Yersinia enterocolitica W22703) (F4MUJ9 as listed by the source): as the sequence (F4MUJ9 whole entry) above

For assay [15], the target named is T1, Delta-aminolevulinic acid dehydratase. In words: Stimulation of Pseudomonas aeruginosa PAO1 recombinant PBGS using 5-ALA as substrate. Put shortly:
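His-tagged PaPBGS at 150 nM subunit in 100 mM Tris-HCl pH 8.0 with 1 mM MgCl2, 100 mM KCl and 0.2 mM 5-ALA, 10 min at 36 °C, with turnover at most 30%. Porphobilinogen read with Ehrlich's reagent. Activity normalized to 6.7% DMSO control as 100%. EC50 from variable-slope agonist fit.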

Another assay relates to Toxoplasma gondii. As to the kind of experiment: Stimulation of Toxoplasma gondii recombinant PBGS using 5-ALA as substrate relative to control. Put shortly: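 Recombinant T. gondii PBGS (hemB in pET-21b, expressed in BL21 E. coli) at 250 nM subunit in 100 mM Tris-HCl pH 8.0, 1 mM MgCl2, 5 mM DTT, with 200 μM 5-ALA, 20 min at 36 °C. Porphobilinogen was read with Ehrlich's reagent, and turnover was kept at or below 30%.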

One compound from ChEMBL document CHEMBL3286371, “wALADin benzimidazoles differentially modulate the function of porphobilinogen synthase orthologs” (J Med Chem, 2014) can be followed below.

Structures are written as SMILES. The source made the active and inactive calls. The calls are words filed in the database; no cut-off is given here.

Take `O=C(O)c1ccc2c(c1)nc(CCNC(=O)c1cccs1)n2Cc1cccc(C(F)(F)F)c1`: the inhibition result in assay [1], in assay [9], in assay [10] and in assay [11] was “Active” in each case. Further, in assay [2], the IC50 stood at 79 µM. Moreover, the result in assay [3], in assay [4] and in assay [6] was Active. The result in [5] and in assay [7] was inactive. Also, the Activity in assay [8] worked out at 20%. The Smax in [12] is 120%; in assay [14], 152%; in the assay on Toxoplasma gondii it was 128%. In addition, the values for the EC50 in [13] and in assay [15] were 66 µM and 69 µM, respectively.
